The results in this text go back to PubChem BioAssay.

A number with no mark means an inactive call. Records with an inconclusive call do not appear. Active and inactive are the calls of the source.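 How the source made its calls, unless noted: active means viability increase at or above a cutoff of the median across tested compounds plus 3 SD (cut at about 8.5% in these data, passing the limit was not always enough); inconclusive means some gains above the cutoff, reason not given; inactive means the rest.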

Test [1] can be described thus: S. cerevisiae growth inhibition in permissive medium (OD615), pilot counter-assay for S. cerevisiae lifespan shortening project, permissive growth control (AID 705;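 active means growth inhibition above 25% in both replicates, a cutoff set 3 SD above the mean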). The settings on record: OD615, 24 h, at 10 µM, hits give high values. In outline:
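Material: engineered DeaD yeast; compound dosing: one dose 10 µM, DMSO 0.25% final; measure: yeast growth inhibition indicated by reduced 24 h OD615; detection: OD615 turbidity read; incubation: cells pre-grown 4 h, then 24 h compound exposure, 30 °C humidified; medium: permissive synthetic complete medium with raffinose and galactose carbon sources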

Test [2] can be described thus: S. cerevisiae growth inhibition in restrictive medium, OD615, pilot screen, restrictive growth control, yeast lifespan reduction project (AID 706;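 active means growth inhibition above a set limit, 3 SD over mean compound inhibition, in both replicates, cut at about 43% in these data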;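 further: modified DeaD lifespan yeast strain shifted to restrictive glucose medium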). The note with it: OD615, 48 h, at 10 µM, hits give high values. In outline: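 material = engineered S. cerevisiae DeaD strain | medium = glucose-based CSMM-D restrictive medium | times = 4 h pre-incubation, 48 h exposure at 30 °C | technique = OD615 absorbance reading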

A short description of test [3]: doxorubicin toxicity protection in MRP-1 cells – H69AR cells, CellTiter-Glo, duplicate, MRP-1 activator project, pilot screen (AID 807).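 Further: compound pretreatment 18-22 h then 72 h combined with doxorubicin; 0% = doxorubicin alone and 100% = vehicle without doxorubicin.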 The note with it: H69AR viability with doxorubicin, CellTiter-Glo luminescence; at 10 µM; hits give high values.
Test [4] in a line: viability of HCT116 without oncogenic beta-catenin – human colon tumor cells, pilot screen (AID 823;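 active means cell viability at or below a set limit in both duplicate runs, the limit being the all-compound median minus 4 SD, cut at about 23% in these data, passing the limit was not always enough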;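 further: 0% = wells killed by 20 µM Hyamine and 100% = untreated DMSO cell wells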). The settings on record: HCT116 beta-catenin knockout viability, CellTiter-Glo, 60 h; at 10 µM; hits give low values. (In general: In ATP-based viability assays light output follows the ATP content of the culture.)
Test [5] can be described thus: viability of PTEN-null HCT116 cells – cell-based, HCT116 clonal line, CellTiter-Glo, pilot screen (AID 824;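 active means viability at or below 27.92% in each of two runs, the all-compound median minus 4 SD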;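 further: 0% = 20 µM Hyamine control and 100% = vehicle cell control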). The note with it: HCT116 PTEN-deleted viability, 60 h, at 10 µM, hits give low values.
A short description of test [6]: RAM pathway blockade in budding yeast – dse1pr::URA3 reporter, 5-FOA selection, pilot screen (AID 869;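 active means inhibition over a set limit, the all-compound mean plus 3 SD, in both replicate runs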;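 further: 0% = DMSO wells with no growth and 100% = 10 µM 1-NA-PP1 with full growth; RAM network block rescues cells from 5-FOA so hits raise OD615 growth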). The settings on record: S. cerevisiae dse1pr::URA3 5-FOA growth, OD615, 2 d; at 10 µM; hits give high values; strain carries analog-sensitive mutant Cbk1 kinase.
Test [7] is described as follows: RAM signaling pathway blockade in yeast – S. cerevisiae, Pdr1DBD-CYC8 efflux-inhibited sensitized strain, primary screen (AID 1298;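 active means RAM network inhibition above 8.4% in each of two replicates, 3 SD over the compound average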;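 further: 0% = DMSO untreated cells without growth and 100% = 10 µM 1-NA-PP1 full growth; higher means more yeast growth rescued from 5-FOA killing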). The note with it: S. cerevisiae cbk1-as DSE1-URA3 strain, 5-FOA growth OD615, 2 d; at 50 µM; hits give high values.

As usually defined, the viability is a read-out of living cells in per cent, often relative to untreated cells. A word on the inhibition: it is the change of the read-out against control, counted positive when it falls. Consider `CCOc1ccc(-n2c(SCC(=O)Nc3nccs3)nc3c(c2=O)SCC3)cc1`, for which the growth inhibition is -7.92% in test [1] and -5.48% in test [2]. The viability increase in test [3] is -0.41%. Also, the values for the viability in test [4] and in test [5] were 104% and 98.3%, respectively. Moreover, in test [6], the inhibition is 3.15%. In addition, the RAM network inhibition in test [7] is 4.65%.
As for `COc1ccc(CN2CCN(c3ncccn3)CC2)c(OC)c1`, the growth inhibition was -0.81% in test [1] and 3.13% in test [2]. Besides, the viability increase in test [3] was -1.8%. Moreover, the viability was 94.5% in test [4] and 89.3% in test [5]. Moreover, the inhibition in test [6] was 1.24%. Moreover, in test [7], the RAM network inhibition was 6.9%.
As to `CCOCCCNC(=O)c1cc2c(=O)n3cccc(C)c3nc2n1C`, the growth inhibition in test [1] is -19.1%; in test [2], -15.2%. The viability increase in test [3] was -5.27%. Moreover, the figures for the viability in test [4] and in test [5] were 19% (active) and 24.4% (active), respectively. The inhibition in test [6] was 2.11%. For the same molecule, in test [7], the RAM network inhibition is 2.32%.
As to `Cc1nnc(NC(=O)CSc2nnc(Cc3cccn3C)n2-c2cccc(C(F)(F)F)c2)s1`, the values for the growth inhibition in test [1] and in test [2] were -1.29% and 13.7%, respectively. In addition, in test [3], the viability increase is -3.3%. Besides, the viability in test [4] was 98.8%; in test [5], 94%. Moreover, the inhibition in test [6] is 0.075%. In addition, in test [7], the RAM network inhibition was 3.85%.
Take `COCCN(CCOC)Cc1c(C)[nH]c2c(C)c(C)ccc2c1=O`: the growth inhibition in test [1] was -16.2%; in test [2], -9.49%. For the same molecule, the viability increase in test [3] was -1.96%. Besides, the viability in test [4] was 96.8%; in test [5] it was 100%. Besides, the inhibition in test [6] was 2.54%. In addition, in test [7], the RAM network inhibition is 3.28%.
As to `COCc1nc(-c2ccc(-c3ccc(OC)cc3)nc2OC)no1`, the growth inhibition in test [1] is 11.9%; in test [2] it was 3.28%. In addition, the viability increase in test [3] was -0.98%. The viability in test [4] was 71%; in test [5] it was 72.2%. In addition, the inhibition in test [6] is 1%. Besides, the RAM network inhibition in test [7] is 2.1%.
As for `CCOC(=O)c1sc(NC(=O)C2CC2)nc1C`, the results for the growth inhibition in test [1] and in test [2] were -2.83% and 0.375%, respectively. The viability increase in test [3] was 0.91%. The viability was 99.6% in test [4] and 95.1% in test [5]. In test [6], the inhibition was 0.595%. Further, in test [7], the RAM network inhibition is -1.46%.
Regarding `N=c1n(CCOc2ccccc2)c2ccccc2n1CCN1CCOCC1`, the growth inhibition is -1.46% in test [1] and 6.28% in test [2]. The viability increase in test [3] was -3.52%. For the same molecule, the viability was 82.5% in test [4] and 85.8% in test [5]. Moreover, the inhibition in test [6] is 0.845%. The RAM network inhibition in test [7] was -0.47%.
Regarding `Cc1cc(NC(=O)CSc2ccc3nnc(-c4ccccn4)n3n2)no1`, the results for the growth inhibition in test [1] and in test [2] were -3.09% and 10.1%, respectively. Further, the viability increase in test [3] is -1.04%. Besides, the viability in test [4] is 102%; in test [5], 90.4%. Also, the inhibition in test [6] was 0.535%. Moreover, the RAM network inhibition in test [7] is 1.71%.
With `CN1C(=O)CS(=O)c2ccc(C(=O)NC3CC3)cc21` (configuration not stated), the growth inhibition in test [1] is 1.7%; in test [2], -0.875%. In addition, the viability increase in test [3] is -2.2%. The viability in test [4] is 99.4%; in test [5], 95.4%. Also, in test [6], the inhibition was 2.25%. Further, in test [7], the RAM network inhibition is -1.59%.
As for `CCOC(=O)c1ccc(N=c2sc(C(=O)OC)cc(=O)n2CCCN2CCOCC2)cc1`, the results for the growth inhibition in test [1] and in test [2] were -4.99% and -3.88%, respectively. The viability increase in test [3] is -8.16%. For the same molecule, the viability in test [4] is 57.4%; in test [5], 52.6%. Also, in test [6], the inhibition was 2.12%. The RAM network inhibition in test [7] was 2.6%.
For `Cc1ccc2c(CC(=O)Nc3nc(C)cs3)coc2c1`, the growth inhibition in test [1] was -5.02%; in test [2], 0.02%. Besides, the viability increase in test [3] is 0.52%. Further, the results for the viability in test [4] and in test [5] were 76.5% and 80.4%, respectively. The inhibition in test [6] was 1.38%. Besides, the RAM network inhibition in test [7] was 0.88%.
Regarding `COc1cc(S(=O)(=O)N2CCN(Cc3ccc4c(c3)OCO4)CC2)c(C)cc1C`, the growth inhibition is -4.19% in test [1] and -11.6% in test [2]. For the same molecule, in test [3], the viability increase was -4.77%. In addition, the viability in test [4] was 57.5%; in test [5] it was 71.1%. For the same molecule, the inhibition in test [6] was 2.5%. Moreover, the RAM network inhibition in test [7] is 5.84%.
For `Cc1ccc(S(=O)(=O)NCC(=O)N2CCOCC2)cc1`, the growth inhibition is -3.62% in test [1] and -10.3% in test [2]. For the same molecule, the viability increase in test [3] was -1.57%. The viability in test [4] is 103%; in test [5] it was 109%. Moreover, the inhibition in test [6] is -0.085%. For the same molecule, the RAM network inhibition in test [7] was 0.68%.
Consider `COc1ccc(N2C(=O)C3CCCN3C2c2ccc(C)cc2)cc1` (configuration not stated), for which the growth inhibition in test [1] is -2.01%; in test [2], 2.53%. Besides, in test [3], the viability increase is -1.95%. Besides, the values for the viability in test [4] and in test [5] were 97.6% and 99.2%, respectively. For the same molecule, in test [6], the inhibition was 1.94%. Besides, in test [7], the RAM network inhibition was -1.51%.
For the molecule `COc1ccc(OC)c(NC(=O)c2ccc(CN3CCOCC3)cc2)c1`, the growth inhibition is 9.65% in test [1] and 0.145% in test [2]. The viability increase in test [3] was 0.88%. Also, the viability is 104% in test [4] and 111% in test [5]. Further, in test [6], the inhibition is 1.52%. For the same molecule, the RAM network inhibition in test [7] is 4.85%.
